Screening data deposited in PubChem by several laboratories.
Shown are actives, neighbours in structure and some others; about 1.3% of the full set was active somewhere.
Pf gamet viab – late stage P. falciparum gametocyte viability inhibitors, primary screen, ATP luminescence, HTS | P. falciparum stage V gametocytes, 24 h | 0.065% of 150,000 active | inhibition, % at 10.9 µM;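 active = inhibition above the mean plus 3 SD of compounds within the control limits, set per campaign, cut at about 38% in these data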;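 also: 0% = DMSO wells and 100% = medium only without gametocytes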
Wee1 stabilizer – Wee1 degradation inhibitors, primary screen, cell-based, HeLa, Wee1K328M-luciferase, luminescence; Wee1-like protein kinase (Homo sapiens), P30291; HeLa Luc-Wee1K328M stability; 100% = proteasome inhibitor MG132 effect; reporter increase, % at 5 µM; 1.2% of 220,000 active; AID 1321, 2008;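 active = activation above the mean of all tested compounds plus 3 SD, set per screening run, cut at about 8.8% in these data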;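 also: cells exposed to compound for 20 h before luminescence read; 0% = DMSO alone and 100% = MG132 at 30 µM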
Hsp70 activator – Hsp70 transcriptional activators, primary screen, cell-based, HeLa, Hsp70 promoter luciferase, luminescence, 10 µM | AID 1203, 2008 | HeLa Hsp70 promoter luciferase reporter; scaled: vehicle 0, proteasome-inhibitor control 100% | 0.04% of 200,000 active | activation, % at 10 µM;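 active = activation above the mean across all tested compounds plus 3 SD, cutoff set per campaign, cut at about 5.5% in these data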;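 also: 100% = MG132 at 30 µM as the positive control and 0% = DMSO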
Mdm2 ligase inh – MDM2-luciferase reporter signal enhancers, primary screen, MDM2 E3 ligase inhibitor project, cell-based, luminescence, 1536-well; E3 ubiquitin-protein ligase Mdm2 (Homo sapiens), Q00987; cell-based MDM2 ubiquitination luciferase reporter, 2 h; 0 = plate control, 100 = twice control, blank-subtracted; signal enhancement, % at 5 µM; 0.11% of 210,000 active; AID 1230, 2008;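 active = signal enhancement of 30% or more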;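 also: luminescence tracks abundance of the self-degrading MDM2-luciferase fusion protein; higher signal means inhibition of MDM2 E3 ligase activity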
Target sequence (Q00987 whole entry, looked up, the tested form may be a part): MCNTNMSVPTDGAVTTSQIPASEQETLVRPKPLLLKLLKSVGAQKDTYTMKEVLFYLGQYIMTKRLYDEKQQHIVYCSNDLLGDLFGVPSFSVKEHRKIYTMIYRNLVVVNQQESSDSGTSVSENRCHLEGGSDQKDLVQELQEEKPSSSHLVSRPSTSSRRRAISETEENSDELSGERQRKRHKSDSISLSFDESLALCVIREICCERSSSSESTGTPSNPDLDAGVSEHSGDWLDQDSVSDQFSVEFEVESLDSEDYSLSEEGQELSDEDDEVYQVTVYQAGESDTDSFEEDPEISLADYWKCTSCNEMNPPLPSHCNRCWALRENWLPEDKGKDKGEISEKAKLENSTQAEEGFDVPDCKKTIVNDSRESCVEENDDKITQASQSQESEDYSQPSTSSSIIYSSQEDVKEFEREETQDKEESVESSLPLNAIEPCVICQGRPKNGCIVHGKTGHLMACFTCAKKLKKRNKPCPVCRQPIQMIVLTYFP
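test system = mammalian cells stably expressing self-ubiquitinating, self-degrading MDM2 E3–luciferase fusion | quantity = 2000 cells/well | incubation = cell settling 4 h, compound treatment 2 h, both 37 °C | signal = luminescence with SteadyLite reagent, 15 min at room temperature | evaluation = % enhancement relative to plate controls after blank subtraction | benchmarks = plate controls and plate blanks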
Wee1 degr conf – Wee1 degradation inhibitors, confirmation, cell-based, HeLa, Wee1K328M-luciferase, luminescence, triplicate; activation, % at 5 µM; shares compounds with Wee1 stabilizer; AID 1410, 2008; HeLa Luc-Wee1K328M degradation; vehicle 0%, proteasome-blocked wells 100%; 4% of 1,100 active; in the data active = activation above about 8.9%
* = called active by the depositor; x = not tested or not shown.

SMILES | Pf gamet viab | Wee1 stabilizer | Hsp70 activator | Mdm2 ligase inh | Wee1 degr conf
O=C(NCc1csc(-c2ccccc2)n1)c1cc(F)cc2c1OCOC2 | -27 | 15* | x | -10 | 0
COc1cccc(C(=O)Nc2ccc(S(=O)(=O)Nc3cc(C)nc(C)n3)cc2)c1 | 2 | 0 | 0 | -8 | x
C=CCN1C(=O)C(Cc2ccccc2)SC1=Nc1ccc(C(=O)O)cc1 (centres undefined) | 8 | -1 | 0 | -8 | x
O=C(NCCCO)NC12CC3CC(CC(C3)C1)C2 | 2 | 0 | 0 | -7 | x
Cc1cc(NC(=O)CSc2nnc(C3COc4ccccc4O3)n2C)no1 (centres undefined) | 13 | 22* | 0 | -5 | -3
Cc1ccc(Nc2nnc(SC3CCOC3=O)s2)cc1 (centres undefined) | -3 | 0 | 0 | -12 | x
Nc1c(-c2cccc([N+](=O)[O-])c2)nc2ccccn12 | x | 4 | 1 | -7 | x
COc1cc([N+](=O)[O-])ccc1NC(=O)CCCOc1cc(C)ccc1C | 3 | 13* | -1 | -11 | 0
COC(=O)CC1C(=O)NCCN1C(=O)CSc1nc2ccccc2o1 (centres undefined) | 28 | 12* | 0 | -11 | -1
CCOc1c(N2CCOCC2)c(=O)c1=O | 22 | 0 | x | -14 | x
O=C(NC(=S)N1CCN(c2ccc([N+](=O)[O-])cc2)CC1)c1ccccc1F | 2 | -3 | 0 | 6 | x
O=C(O)c1ccc(CSc2nnc(COc3ccccc3)o2)cc1 | 28 | 14* | 0 | -14 | 4
Cc1ccc(S(=O)(=O)Nc2cc(=O)[nH]c(SCC(=O)Nc3cccc(C)c3)n2)cc1 | -13 | -3 | x | -9 | x
O=C(O)c1ccc2c(c1)C(=O)N(c1ccc(OCc3ccccc3)cc1)C2=O | 3 | x | x | x | x
C[C@H]1CC[C@@]2(O[C@@H](CCO)C[C@@H](O)[C@@H]2O)O1 | x | -1 | 0 | x | x
Cc1ccc(-n2nc(-c3ccccc3)cc2Nc2ccccc2N)cc1 | 5 | 11* | 0 | -13 | 2
Oc1c(CN2CCOCC2)cc(-c2ccccc2)cc1CN1CCOCC1 | -4 | -1 | 0 | -7 | x
N#Cc1ccc(-c2csc(NC3=NCCCCC3)n2)cc1 | x | 15* | 0 | 8 | 2
CC1CCc2nc(NC(=O)c3ccco3)sc2C1 (centres undefined) | 15 | 0 | 0 | -92 | x
O=C(Nc1ccc(Cl)cc1)NC1CCCCC1 | x | 11* | 0 | -7 | 6
Cn1ncc(N=Cc2c(O)ccc3ccccc23)c1C(=O)N1CCOCC1 | 5 | -2 | 0 | x | x
FC(F)(F)c1ccc(NC(=S)NCc2ccccc2)cc1 | x | 19* | 0 | -7 | 0
O=C(CN1C(=O)c2ccc([N+](=O)[O-])cc2C1=O)NCc1ccc(C(=O)O)cc1 | 20 | x | x | x | x
COC(=O)CNC(=O)C1CCCN1C(=O)OC(C)(C)C (centres undefined) | -7 | 13* | -1 | -2 | -1
O=C(Nc1ccc(Cl)c(Cl)c1)Nc1nccs1 | -20 | 14* | x | x | 25*
SMILES | Pf gamet viab | Wee1 stabilizer | Hsp70 activator | Mdm2 ligase inh | Wee1 degr conf
COc1cccc(-c2sc3ccc(OC)cc3c2C#CCCO)c1 | -4 | x | x | x | x
O=C(Nc1ncc(Cl)cc1Cl)c1c(F)cccc1Cl | x | -5 | 0 | 7 | x
COc1ccccc1-c1ccc(SCc2ccccc2F)nn1 | -5 | 13* | 0 | -10 | 14*
COc1ccc(NC(=S)c2ccc(N(C)C)cc2)cc1 | -16 | 13* | 0 | x | 0
CCC1CCC(NC(=O)Nc2cccc(OC)c2)CC1 (centres undefined) | 0 | 16* | 0 | -3 | 4
Cc1cc(N2CCN(C(c3ccccc3)c3ccc(Cl)cc3)CC2)n2ncnc2n1 (centres undefined) | x | 12* | 0 | x | -1
COC(=O)c1cc2sccc2n1CC(=O)N(C)c1ccccc1 | 12 | -3 | 2 | -5 | x
O=C(O)CCC(=O)N1N=C(c2ccccc2)CC1c1ccc2nccnc2c1 (centres undefined) | x | 13* | 0 | -4 | 0
COc1ccc(-c2noc(CSc3nc(-c4ccccc4)cc(=O)[nH]3)n2)cc1OC | x | 14* | 0 | -10 | 0
CN1CCN(C(=O)C2CC(c3c(F)cccc3Cl)=NO2)CC1 (centres undefined) | x | 13* | 0 | 4 | -1
O=C(Cn1cnc2ccccc2c1=O)OCC(=O)c1ccc2c(c1)OCCO2 | -27 | 11* | 0 | -14 | 1
CC(C)NS(=O)(=O)c1ccc(OCC(=O)N2CCCC2)cc1 | x | -1 | 0 | 1 | x
COc1ccccc1-c1nnc(SCC(=O)N2CCOCC2)o1 | x | 11* | 0 | x | 3
Cc1nc(CNC(=O)c2cc(COc3c(F)cccc3F)on2)cs1 | 14 | 4 | x | -4 | x
O=C(Cc1cccc(C(F)(F)F)c1)NCC(c1ccco1)N1CCCCC1 (centres undefined) | 11 | 1 | 0 | 2 | x
CC1(C)NC(=O)N(CCCCOc2ccccc2[N+](=O)[O-])C1=O | x | 11* | -1 | -18 | 2
Cc1ccccc1N(CC(=O)N/N=C/c1cc(Br)c(C)o1)S(C)(=O)=O | -1 | -1 | 0 | -19 | x
Cc1cccc2sc(NC(=O)c3ccc(NS(=O)(=O)c4cccs4)cc3)nc12 | x | -1 | 0 | -3 | x
CCCCNC(=O)NC12CC3CC(CC(C3)C1)C2 | 0 | 22* | 0 | -6 | 3
CCOCCCNC(=S)Nc1ccc(S(N)(=O)=O)cc1 | 0 | 13* | 0 | 9 | 2
COc1ccccc1CNC(=O)c1cccnc1 | 4 | x | x | x | x
c1ccc(CN=C2NN=C(c3cc4ccccc4o3)CS2)cc1 | 8 | 0 | 0 | 5 | x
C/C(=N\N=c1/sc2ccccc2n1C)c1ccc(N2CCOCC2)cc1 | -16 | 14* | 1 | -12 | 1
COc1ccc2[nH]c(CN3CCN(C(C)C)C(CCO)C3)c(C)c2c1 (centres undefined) | -16 | 20* | 0 | -11 | 2
COc1cc(C)c(N)cc1C(C)C | x | 19* | 2 | -8 | -1
SMILES | Pf gamet viab | Wee1 stabilizer | Hsp70 activator | Mdm2 ligase inh | Wee1 degr conf
CCCOc1ccc(-c2nnc(-c3cccs3)o2)cc1 | -18 | 1 | 0 | -41 | x
Fc1ccccc1/C=N/Nc1ncnc2ccccc12 | -2 | 12* | 0 | -43 | 3
O=C(NCc1cccnc1)C(=O)NCC1CCCO1 (centres undefined) | x | -3 | 0 | -2 | x
CC(C)/C=N/Nc1nc2c(c(=O)n(C)c(=O)n2C)n1C | 22 | 12* | x | -100 | 0
COCCn1cc(C(=O)NCCCN2CCC(C)CC2)c2c3ccccc3n(C)c2c1=O | x | 14* | 0 | -6 | 1
COc1ccc(N(CC(=O)Nc2ccccc2OC)S(=O)(=O)c2ccc(NC(C)=O)cc2)cc1 | 8 | x | x | x | x
